This note sets out measurements from ChEMBL document CHEMBL3352407, “Griseorhodins D-F, neuroactive intermediates and end products of post-PKS tailoring modification in Griseorhodin biosynthesis” (J Nat Prod, 2014).

This assay deals with DRG neuron. Briefly: Increase in Ca2+ uptake in mouse DRG neurons at 20 ug/ml by Fura-2 dye-based fluorescence microscopy. The format is functional. The method, boiled down:
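Mouse DRG cells plated in medium with additives and loaded with the Ca2+ dye Fura-2 AM. Compound applied directly at 20 μg/mL. Read-out is the fraction of cells showing a rise in Ca2+ concentration.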

Calls of active or inactive are those of the source. The calls are words filed in the database; no cut-off is given here.

For `Cc1cc2cc(CCC(=O)O)c(O)c(O)c2c(=O)o1`, the outcome was Active.
